Results from different studies.
Each line is one published result; the experiments were not run side by side.
PRKAA2: 5'-AMP-activated protein kinase catalytic subunit alpha-2 (PRKAA2, Homo sapiens, UniProt P54646)
PSMB6: Proteasome subunit beta type-6 (PSMB6, Homo sapiens, UniProt P28072)
DPP4: Dipeptidyl peptidase 4 (DPP4, Homo sapiens, UniProt P27487)

Structure (SMILES)	target	test	setting	measurement	result
Cn1cc(-c2cc(F)cc(N3CCn4c(cc5c4CCCC5)C3=O)c2CO)cc(Nc2ccc(N3CCN(C4COC4)CC3)cn2)c1=O	PRKAA2	enzyme activity, inhibitor	0.1 µM	inhibition	14%
C#Cc1n[nH]c2c(-c3cn([C@@H](C)c4ccccc4)c(=O)[nH]c3=O)cc(F)cc12	Cyclin-dependent kinase 1, with cyclin B (CDK1, Homo sapiens, UniProt P06493)	enzyme activity, inhibitor	0.1 µM	inhibition	5.9%
Nc1ncc(-c2nc(N3CCOCC3)nc(N3CCOCC3)n2)c(C(F)F)n1	Serine/threonine-protein kinase Sgk2 (SGK2, Homo sapiens, UniProt Q9HBY8)	binding, competition with immobilised ligand	10 µM	remaining binding	84%
Cn1cc(-c2cccc(N3CCc4c(sc5c4CC(C)(C)C5)C3=O)c2CO)cc(Nc2ccncn2)c1=O	Cyclin-dependent kinase 9, with cyclin K (CDK9, Homo sapiens, UniProt P50750)	enzyme activity, inhibitor	1 µM	inhibition	11%
N#C[C@@H]1CC(F)(F)CN1C(=O)CNC(=O)c1ccnc2ccccc12	Prolyl endopeptidase FAP (FAP, Homo sapiens, UniProt Q12884)	enzyme activity, inhibitor	0.1 µM	inhibition	100%
Nc1ccc(-c2nsc(=O)o2)cc1	PSMB6	enzyme activity, inhibitor		kinact/KI	1.09 M⁻¹ s⁻¹
CN(C)C(=O)COC(=O)Cc1ccc(OC(=O)c2ccc(NC(=N)N)cc2)cc1	DPP4	enzyme activity, inhibitor	10 µM	inhibition	17%
COc1ncccc1-c1cnn2ccc(N3CCN(C(=O)OC(C)C)CC3)nc12	Bone morphogenetic protein receptor type-2 (BMPR2, Homo sapiens, UniProt Q13873)	binding, competition with immobilised ligand	1 µM	remaining binding	72%
Nc1cccc(-c2nsc(=O)o2)c1	PSMB6	enzyme activity, inhibitor		kinact/KI	0.61 M⁻¹ s⁻¹
N=C(N)c1ccc2cc(OC(=O)c3ccc(N=C(N)N)cc3)ccc2c1	DPP4	enzyme activity, inhibitor	10 µM	inhibition	18%
C#Cc1n[nH]c2c(-c3cn([C@@H](C)c4ccccn4)c(=O)[nH]c3=O)cc(F)cc12	Cyclin-dependent kinase 9, with cyclin T1 (CDK9, Homo sapiens, UniProt P50750)	enzyme activity, inhibitor	0.1 µM	inhibition	8.9%
Oc1cc(Br)cc(Br)c1Oc1ccc(Br)cc1Br	Sulfotransferase 1E1 (SULT1E1, Homo sapiens, UniProt P49888)	enzyme activity, substrate		Km	63.2 µM
CCOC(=O)c1ccc(OC(=O)CCCCCNC(=N)N)cc1	DPP4	enzyme activity, inhibitor	10 µM	inhibition	21%
Cc1nn(C)cc1-c1nc2c(N3CCN(Cc4ccc(Cl)cc4)CC3)c(Cl)cnc2[nH]1	PRKAA2	binding, competition with immobilised ligand	1 µM	remaining binding	0.9%
COc1ccc(S(=O)(=O)N(CC(=O)NO)CC(C)C)cc1	Stromelysin-2 (Homo sapiens, UniProt P09238)	enzyme activity, inhibitor	1 µM	inhibition	63%
Cc1ncc(C)n2nc(/C=C/c3nc(N4CCCC4)cc(N4CCOCC4)n3)nc12	C-X-C chemokine receptor type 4 (CXCR4, Homo sapiens, UniProt P61073)	cell-free assay	10 µM	inhibition	-8%
CCN(CC)CCCC[C@H](NC(=O)[C@H](CC(C)C)NC(=O)[C@H](C)NC(=O)[C@H](Cc1ccccc1)NC(=O)c1ccc(C(C)(C)C)cc1)C(=O)N[C@@H](CO)C(=O)OC	SP140 (Homo sapiens, UniProt Q13342)	thermal stability, DSF	25 µM	ΔTm	0.07 °C
